Source: ChEMBL document CHEMBL2375314, “Mitochondrial-targeted protective properties of isolated diterpenoids from sideritis spp. in response to the deleterious changes induced by H2O2” (J Nat Prod, 2013)
Active and inactive are the calls of the source. The calls are words filed in the database; no cut-off is given here.

Assays:
[1] = system: PC-12; assay: Neurotoxicity in rat PC12 cells assessed as change in cytosolic calcium level at 10 uM after 24 hrs by indo-1/AM staining-based fluorocytometric analysis (reference value: 51.3 +/- 11.3 nM); assay type: toxicity, cell-based; settings: pc-12, 24 h
[2] = system: PC-12; assay: Neuroprotective activity in rat PC12 cells assessed as inhibition of H2O2-induced caspase-3 activity at 5 to 10 uM incubated for 24 hrs prior to H2O2 challenge measured after 30 mins by fluorometric analysis in presence of Ac-DEVD-AMC; assay type: functional, cell-based
Outline: (§1)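 Cells held 24 h with 5 or 10 μM, H2O2 then applied for 30 min in challenge arms (0.1 mM PC12, 1 mM U373-MG). Total cell extract (20 μg) incubated with Ac-DEVD-AMC (20 μM) for 1 h at 37 °C. Released AMC read at ex 360/em 460 nm. Expressed as % of control; mean ± SD, n = 9.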

[3] = system: PC-12; assay: Neurotoxicity in rat PC12 cells assessed as change in mitochondrial membrane potential at 5 to 10 uM after 24 hrs by TMRM staining-based fluorocytometric analysis relative to control; assay type: toxicity, cell-based; settings: pc-12, 24 h
Outline: (§2)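 Cells given 5 or 10 μM for 24 h, then H2O2 for 30 min (0.1 mM PC12, 1 mM U373-MG) where challenged. Loaded in Krebs medium with 150 nM TMRM; fluorescence at ex 549/em 573 nm read for 45 min at 37 °C. FCCP (6 μM) plus oligomycin (0.25 μg/mL) then added for maximal depolarization and read 15 min. Value from maximal minus basal fluorescence, as % of control; mean ± SD, n = 9.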

[4] = system: PC-12; assay: Neuroprotective activity in rat PC12 cells assessed as decrease in H2O2-induced cytosolic calcium level at 10 uM incubated for 24 hrs prior to H2O2 challenge measured after 30 mins by indo-1/AM staining-based fluorocytometric analysis (reference value: 395.9 +/- 15.9 nM); assay type: functional
[5] = system: U373 MG; assay: Neuroprotective activity in human U373MG cells assessed as inhibition of H2O2-induced caspase-3 activity at 5 to 10 uM incubated for 24 hrs prior to H2O2 challenge measured after 30 mins by fluorometric analysis in presence of Ac-DEVD-AMC; assay type: functional, cell-based; settings: U-373MG ATCC; outline: as §1
[6] = Neurotoxicity in human U373MG cells assessed as change in mitochondrial calcium level at 5 uM after 24 hrs by Rhod-2 staining-based fluorocytometric analysis (reference value: 1 +/- 0.03 nM); assay type: toxicity, cell-based; settings: u-373mg atcc
Outline: (§3)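 24 h exposure at 5 or 10 μM, optionally followed by 30 min H2O2 (0.1 mM PC12, 1 mM U373-MG). Cells loaded with Rhod-2/AM in Krebs normal-calcium medium for 40 min at 37 °C in the dark, then 30 min for ester hydrolysis. Fluorescence at ex 552/em 581 nm for 4 min, then 15 min after A23187 (5 μM). Ratio of post-ionophore maximum to basal, relative to control; mean ± SD, n = 9.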

[7] = Neurotoxicity in human U373MG cells assessed as change in mitochondrial membrane potential at 5 to 10 uM after 24 hrs by TMRM staining-based fluorocytometric analysis relative to control; assay type: toxicity, cell-based; settings: u-373mg atcc; outline: as §2
[8] = system: U373 MG; assay: Neuroprotective activity in human U373MG cells assessed as decrease in H2O2-induced cytosolic calcium level at 10 uM incubated for 24 hrs prior to H2O2 challenge measured after 30 mins by indo-1/AM staining-based fluorocytometric analysis (reference value: 482.7 +/- 14.5 nM); assay type: functional, U-373MG ATCC
[9] = system: PC-12; assay: Neuroprotective activity in rat PC12 cells assessed as decrease in H2O2-induced cytosolic calcium level at 5 uM incubated for 24 hrs prior to H2O2 challenge measured after 30 mins by indo-1/AM staining-based fluorocytometric analysis (reference value: 395.9 +/- 15.9 nM); assay type: functional
[10] = system: PC-12; assay: Neuroprotective activity in rat PC12 cells assessed as protection against H2O2-induced reduction in mitochondrial membrane potential at 5 to 10 uM incubated for 24 hrs prior to H2O2 challenge measured after 30 mins by TMRM staining-based fluorocytometric analysis relative to control; assay type: functional, cell-based; outline: as §2
[11] = system: U373 MG; assay: Neuroprotective activity in human U373MG cells assessed as protection against H2O2-induced reduction in cellular ATP level at 5 to 10 uM incubated for 24 hrs prior to H2O2 challenge measured after 30 mins by HPLC analysis; assay type: functional, cell-based; settings: U-373MG ATCC
Outline: (§4)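 After 24 h at 5 or 10 μM, with or without H2O2 for 30 min (0.1 mM PC12; 1 mM U373-MG), cells extracted in 0.6 M HClO4/25 mM EDTA and neutralized with KOH/Tris. Reversed-phase C18 HPLC, isocratic 100 mM KH2PO4 (pH 6.5)/1% methanol at 1 mL/min, UV at 254 nm. Quantified against an ATP standard curve (0.25–5 μM), normalized to protein, as % of control; mean ± SD, n = 9.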

[12] = system: PC-12; assay: Neurotoxicity in rat PC12 cells assessed as change in mitochondrial calcium level at 10 uM after 24 hrs by Rhod-2 staining-based fluorocytometric analysis (reference value: 1 +/- 0.02 nM); assay type: toxicity, cell-based; settings: pc-12, 24 h; outline: as §3
[13] = Neurotoxicity in human U373MG cells assessed as change in cytosolic calcium level at 5 uM after 24 hrs by indo-1/AM staining-based fluorocytometric analysis (reference value: 91.1 +/- 12.5 nM); assay type: toxicity, cell-based; settings: u-373mg atcc
[14] = system: U373 MG; assay: Neuroprotective activity in human U373MG cells assessed as decrease in H2O2-induced cytosolic calcium level at 5 uM incubated for 24 hrs prior to H2O2 challenge measured after 30 mins by indo-1/AM staining-based fluorocytometric analysis (reference value: 482.7 +/- 14.5 nM); assay type: functional, U-373MG ATCC
[15] = system: PC-12; assay: Neurotoxicity in rat PC12 cells assessed as caspase-3 activation at 5 to 10 uM after 24 hrs by fluorometric analysis in presence of Ac-DEVD-AMC; assay type: toxicity, cell-based; settings: pc-12, 24 h; outline: as §1
[16] = system: U373 MG; assay: Neuroprotective activity in human U373MG cells assessed as reduction of H2O2-induced mitochondrial calcium level at 5 uM incubated for 24 hrs prior to H2O2 challenge measured after 30 mins by Rhod-2 staining-based fluorocytometric analysis (reference value: 1.5 +/- 0.02 nM); assay type: functional, U-373MG ATCC; outline: as §3
[17] = system: PC-12; assay: Neuroprotective activity in rat PC12 cells assessed as protection against H2O2-induced reduction in cellular ATP level at 5 to 10 uM incubated for 24 hrs prior to H2O2 challenge measured after 30 mins by HPLC analysis; assay type: functional, cell-based; outline: as §4
[18] = system: PC-12; assay: Neurotoxicity in rat PC12 cells assessed as change in mitochondrial calcium level at 5 uM after 24 hrs by Rhod-2 staining-based fluorocytometric analysis (reference value: 1 +/- 0.02 nM); assay type: toxicity, cell-based; settings: pc-12, 24 h; outline: as §3
[19] = system: PC-12; assay: Neuroprotective activity in rat PC12 cells assessed as reduction of H2O2-induced mitochondrial calcium level at 10 uM incubated for 24 hrs prior to H2O2 challenge measured after 30 mins by Rhod-2 staining-based fluorocytometric analysis (reference value: 1.7 +/- 0.01 nM); assay type: functional; outline: as §3
[20] = Neurotoxicity in human U373MG cells assessed as caspase-3 activation at 5 to 10 uM after 24 hrs by fluorometric analysis in presence of Ac-DEVD-AMC; assay type: toxicity, cell-based; settings: u-373mg atcc; outline: as §1
[21] = Neurotoxicity in human U373MG cells assessed as change in mitochondrial calcium level at 10 uM after 24 hrs by Rhod-2 staining-based fluorocytometric analysis (reference value: 1 +/- 0.03 nM); assay type: toxicity, cell-based; settings: u-373mg atcc; outline: as §3
[22] = Neurotoxicity in human U373MG cells assessed as change in cytosolic calcium level at 10 uM after 24 hrs by indo-1/AM staining-based fluorocytometric analysis (reference value: 91.1 +/- 12.5 nM); assay type: toxicity, cell-based; settings: u-373mg atcc
[23] = system: U373 MG; assay: Neuroprotective activity in human U373MG cells assessed as protection against H2O2-induced reduction in mitochondrial membrane potential at 5 to 10 uM incubated for 24 hrs prior to H2O2 challenge measured after 30 mins by TMRM staining-based fluorocytometric analysis relative to control; assay type: functional, cell-based; settings: U-373MG ATCC; outline: as §2
[24] = system: PC-12; assay: Neurotoxicity in rat PC12 cells assessed as change in cytosolic calcium level at 5 uM after 24 hrs by indo-1/AM staining-based fluorocytometric analysis (reference value: 51.3 +/- 11.3 nM); assay type: toxicity, cell-based; settings: pc-12, 24 h
[25] = system: PC-12; assay: Neuroprotective activity in rat PC12 cells assessed as reduction of H2O2-induced mitochondrial calcium level at 5 uM incubated for 24 hrs prior to H2O2 challenge measured after 30 mins by Rhod-2 staining-based fluorocytometric analysis (reference value: 1.7 +/- 0.01 nM); assay type: functional; outline: as §3
[26] = Neurotoxicity in human U373MG cells assessed as effect on cellular ATP level at 5 to 10 uM after 24 hrs by HPLC analysis; assay type: toxicity, cell-based; settings: u-373mg atcc; outline: as §4
[27] = system: U373 MG; assay: Neuroprotective activity in human U373MG cells assessed as reduction of H2O2-induced mitochondrial calcium level at 10 uM incubated for 24 hrs prior to H2O2 challenge measured after 30 mins by Rhod-2 staining-based fluorocytometric analysis (reference value: 1.5 +/- 0.02 nM); assay type: functional, U-373MG ATCC; outline: as §3
[28] = system: PC-12; assay: Neurotoxicity in rat PC12 cells assessed as effect on cellular ATP level at 5 to 10 uM after 24 hrs by HPLC analysis; assay type: toxicity, cell-based; settings: pc-12, 24 h; outline: as §4

Row | SMILES | Activity [1] [nM] | Activity [2] | Activity [3] | Activity [4] [nM] | Activity [6] [nM] | Activity [7] | Activity [8] [nM] | Activity [9] [nM] | Activity [10] | Activity [12] [nM] | Activity [13] [nM] | Activity [14] [nM] | Activity [15] | Activity [16] [nM] | Activity [17] | Activity [18] [nM] | Activity [19] [nM] | Activity [20] | Activity [21] [nM] | Activity [22] [nM] | also measured
1 | CC1(C)CCC[C@H]2C1=CC[C@H]1C[C@@](C)([C@@H](O)CO)C[C@@H](O)[C@@]12C [LAGASCATRIOL] | 51.4 | Active | Non-toxic | 187.7 | 1.02 | Non-toxic | 208.5 | 202.5 | Active | 0.98 | 102.1 | 222.5 | Non-toxic | 1.22 | Active | 0.9 | 1.5 | Non-toxic | 1.05 | 98.1 | Activity [5]: Active; Activity [11]: Active; Activity [23]: Active; Activity [24]: 63.5 nM; Activity [25]: 1.4 nM; Activity [26]: Non-toxic; Activity [27]: 1.17 nM; Activity [28]: Non-toxic
2 | CC1(C)CCC[C@]2(C)[C@@H]1C[C@H](O)[C@@]13C=C[C@@](CO)(C1)[C@H](O)C[C@@H]23 [CONCHITRIOL] | 60.6 | Active | Non-toxic | 192.6 | 0.99 | Non-toxic | 430.9 | 188.8 | Active | 1.05 | 93.2 | 479.6 | Non-toxic | 1.48 | Active | 1.08 | 1.3 | Non-toxic | 0.97 | 98 | Activity [24]: 53.5 nM; Activity [25]: 1.4 nM; Activity [26]: Non-toxic; Activity [27]: 1.45 nM; Activity [28]: Non-toxic
3 | C=CC(=C)CC[C@H]1[C@]2(C)CCC[C@](C)(CO)[C@H]2[C@H](O)C[C@]1(C)O [ANDALUSOL] | 56.8 | Active | Non-toxic | 174.8 | 0.97 | Non-toxic | 166.2 | 185.8 | Active | 1.09 | 92.2 | 189.6 | Non-toxic | 1.15 | Active | 1.05 | 1.2 | Non-toxic | 0.99 | 98 | Activity [5]: Active; Activity [11]: Active; Activity [23]: Active; Activity [24]: 56.5 nM; Activity [25]: 1.3 nM; Activity [26]: Non-toxic; Activity [27]: 1.09 nM; Activity [28]: Non-toxic
